In ChEMBL document CHEMBL1156736, “Multidentate small-molecule inhibitors of vaccinia H1-related (VHR) phosphatase decrease proliferation of cervix cancer cells” (J Med Chem, 2009):
pIC50: −log10 of the molar value. Activity calls are given as the source filed them. The calls are words filed in the database; no cut-off is given here.

Key:
[1] = biological target: T1, M-phase inducer phosphatase 1 (Homo sapiens, UniProt P30304); assay: Inhibition of recombinant Cdc25a
T1 sequence (P30304 whole entry): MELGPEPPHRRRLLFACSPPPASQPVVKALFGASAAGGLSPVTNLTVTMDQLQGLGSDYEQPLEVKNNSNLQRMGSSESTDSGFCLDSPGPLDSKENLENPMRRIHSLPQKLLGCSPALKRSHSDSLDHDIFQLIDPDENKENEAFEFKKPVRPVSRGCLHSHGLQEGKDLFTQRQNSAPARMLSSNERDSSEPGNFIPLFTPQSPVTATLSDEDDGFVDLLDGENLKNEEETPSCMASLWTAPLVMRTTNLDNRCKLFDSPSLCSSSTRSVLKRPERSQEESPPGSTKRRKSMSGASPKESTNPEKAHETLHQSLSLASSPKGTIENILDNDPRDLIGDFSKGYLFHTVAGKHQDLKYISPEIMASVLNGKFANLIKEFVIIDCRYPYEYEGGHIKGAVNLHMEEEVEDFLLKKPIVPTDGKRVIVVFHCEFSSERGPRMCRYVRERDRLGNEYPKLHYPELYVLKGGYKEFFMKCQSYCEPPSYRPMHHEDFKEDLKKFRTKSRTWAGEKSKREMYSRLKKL

Keratinocyte = assay: Cytotoxicity against human keratinocytes at 20 uM after 24 hrs by Trypan blue assay; assay type: functional, cell-based
Procedure, shortened: (§1)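 10^5 cells (HeLa in DMEM/10% FCS; primary normal keratinocytes from hysterectomy tissue, trypsin-EDTA dispersed, in K-SFM with EGF, pituitary hormone) treated 24 h with 20 μM inhibitor or DMSO; trypsinized and counted with trypan blue in a counting chamber; cell numbers as percentage of DMSO control; mean ± SD, three independent experiments.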

HeLa [2] = assay: Antiproliferative activity against human HeLa cells at 20 uM after 24 hrs by Trypan blue assay; assay type: functional; procedure, shortened: as §1
HeLa [3] = assay: Antiproliferative activity against human HeLa cells at 20 uM after 24 hrs by [3H]thymidine incorporation assay relative to control; assay type: functional
Procedure, shortened: (§2)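 5×10^4 cells in DMEM complete medium exposed 24 h to 20 μM inhibitor or DMSO vehicle; [3H]thymidine ([…]) added for final 4 h, cells harvested onto glass fiber filters, radioactivity by scintillation counting; expressed relative to DMSO control; mean ± SD of three independent experiments.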

Ca-Ski = assay: Antiproliferative activity against human CaSki cells at 20 uM after 24 hrs by [3H]thymidine incorporation assay relative to control; assay type: functional; procedure, shortened: as §2

In the case of O=C1/C(=C/c2cn(-c3ccccc3)nc2-c2ccc(OCc3ccc(Cl)cc3)cc2)SC(=S)N1CCS(=O)(=O)O, the pIC50 [1] was 5.62, the Activity (Keratinocyte) was “Not toxic” and the Activity (HeLa [2]) was “Active”. For the same compound, the Activity (HeLa [3]) was “<=30%” and the Activity (Ca-Ski) was over 50%.
